16 compounds from ChEMBL document CHEMBL4033664, “Synthesis of benzoxazole derivatives as interleukin-6 antagonists” (Bioorg Med Chem, 2017) can be followed below.

Each structure is given as a SMILES string. Active and inactive are the calls of the source. The rule behind the calls is not given here.

A short description of series [1]: Cytotoxicity against human HepG2 cells assessed as cell viability at 10 ug/ml after 48 hrs by MTT assay. It counts as cell-based. The conditions noted are these: read-out: Activity. An outline of the steps:
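HepG2 cells in MEM with 10% FBS were exposed to compound at 1, 3, 10, 30 or 100 µg/ml for 48 h, then given MTT for 3 h. Formazan was dissolved in DMSO and OD read at 570 nm. Triplicates from three independent experiments, mean ± SE.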

Series [2] has as its target Interleukin-6 (Homo sapiens) (UniProt P05231). In words: Inhibition of IL-6 signaling pathway in human HepG2 cells transfected with p-STAT3-Luc assessed as reduction in IL-6 induced STAT3 phosphorylation at 20 ug/ml preincubated for 1 hr followed by IL-6 induction measured after 10 mins by immunoblot analysis. It counts as cell-based. An outline of the steps: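 HepG2 cells were grown in MEM to 80% confluence and serum-starved for 6 h. They were treated with compound for 1 h, then with IL-6 (20 ng/ml) for 10 min. Lysates were run on SDS-PAGE and immunoblotted with anti-phospho-STAT3. Scanned band intensity was expressed relative to the IL-6-only band, set at 100%.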

The next series relates to Th17. In words: Antiinflammatory activity in C57BL6 mouse CD4-positive T-effector Th17 cells assessed as suppression of IL-17 levels at 10 uM preincubated for 3 to 4 days followed by anti-CD3 stimulation for 24 hrs by ELISA. It counts as functional, cell-based.
Series [3] has as its system TH2 cell. In words: Antiinflammatory activity in C57BL6 mouse CD4-positive T-effector TH2 cells assessed as suppression of IL-4 levels at 10 uM preincubated for 3 to 4 days followed by anti-CD3 stimulation for 24 hrs by ELISA. It counts as functional, cell-based. Summed up:
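Mouse C57BL6 lymph node and spleen CD4+ T cells were primed for 24 h with anti-CD3 (2 µg/ml) and anti-CD28 (1 µg/ml). Th2 polarization used IL-4 (10 ng/ml) and anti-IFN-γ (1 µg/ml) with compound at 10 µM, refreshed every other day for 3-4 days. Cells were restimulated with anti-CD3 (1 µg/ml) for 24 h, and supernatant IL-4 was measured by biotin/streptavidin-peroxidase sandwich ELISA.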
Background: An ELISA detects its analyte on a solid surface through an enzyme-linked reagent.

The subject of series [4] is TH2 cell. Briefly: Antiinflammatory activity in C57BL6 mouse CD4-positive T-effector TH2 cells assessed as suppression of IL-13 levels at 10 uM preincubated for 3 to 4 days followed by anti-CD3 stimulation for 24 hrs by ELISA. It is filed as functional, cell-based.
The subject of series [5] is Th1. Briefly: Antiinflammatory activity in C57BL6 mouse CD4-positive T-effector Th1 cells assessed as suppression of anti-CD3/IL-12-induced IFNgamma levels at 10 uM preincubated for 3 to 4 days followed by anti-CD3 stimulation for 24 hrs by ELISA. It is filed as functional, cell-based. An outline of the steps:
(§1)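 CD4+ T cells were isolated from C57BL6 mouse lymph node and spleen and primed with anti-CD3 (2 µg/ml) plus anti-CD28 (1 µg/ml) for 24 h. Compound (10 µM) was added with IL-12 (10 ng/ml) and anti-IL-4 (5 µg/ml), renewed every other day for 3-4 days, then cells were restimulated with anti-CD3 (1 µg/ml) for 24 h. Supernatant cytokine was measured by sandwich ELISA with peroxidase-streptavidin and OD read-out.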

The subject of series [6] is TH2 cell. In words: Antiinflammatory activity in C57BL6 mouse CD4-positive T-effector TH2 cells assessed as suppression of IL-5 levels at 10 uM preincubated for 3 to 4 days followed by anti-CD3 stimulation for 24 hrs by ELISA. It counts as functional, cell-based.
Series [7] relates to Th1. Briefly: Antiinflammatory activity in C57BL6 mouse CD4-positive T-effector Th1 cells assessed as suppression of anti-CD3/IL-12-induced IL-2 levels at 10 uM preincubated for 3 to 4 days followed by anti-CD3 stimulation for 24 hrs by ELISA. It counts as functional, cell-based. An outline of the steps: as §1
Series [8] is described as follows: Proinflammatory activity in C57BL6 mouse CD4-positive T-effector Th1 cells assessed as increase in anti-CD3/IL-12-induced IL-2 levels at 10 uM preincubated for 3 to 4 days followed by anti-CD3 stimulation for 24 hrs by ELISA. The conditions noted are these: th1, 24 h. It is filed as ADME, cell-based. Summed up: as §1
The nature of series [9]: Proinflammatory activity in C57BL6 mouse CD4-positive T-effector Th1 cells assessed as increase in anti-CD3/IL-12-induced IFNgamma levels at 10 uM preincubated for 3 to 4 days followed by anti-CD3 stimulation for 24 hrs by ELISA. The conditions noted are these: th1, 24 h. It is filed as ADME, cell-based. Summed up: as §1

Sequence of Interleukin-6 (Homo sapiens) (P05231 whole entry): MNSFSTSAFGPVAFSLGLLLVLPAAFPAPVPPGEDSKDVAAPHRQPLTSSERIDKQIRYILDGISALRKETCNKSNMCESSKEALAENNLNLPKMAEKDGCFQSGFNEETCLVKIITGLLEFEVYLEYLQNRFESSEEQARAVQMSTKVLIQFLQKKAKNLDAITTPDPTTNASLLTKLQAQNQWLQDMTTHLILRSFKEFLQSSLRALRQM

The inhibition is the relative decrease from the control value, in per cent. Regarding `CCc1ccc(Nc2nc3cc(NC(=O)c4ccccc4Nc4cccc(C(F)(F)F)c4)ccc3o2)cc1`, the viability at 48 h, 10 ug/ml in series [1] worked out at 38.2%. In addition, the inhibition in [2] was found to be 84.6%.

Consider `CCc1ccc(Nc2nc3cc(NC(=O)c4cccc(CCl)c4)ccc3o2)cc1`, for which, in series [1], the viability at 48 h, 10 ug/ml came out at 41.1%. Also, the inhibition in [2] came to 91.7%.

For the compound `CCc1ccc(Nc2nc3cc(NC(=O)Cc4ccccc4)ccc3o2)cc1`, the inhibition in series [2] worked out at 61.7%.

`CCc1ccc(Nc2nc3cc(NC(=O)c4cc(F)cc(C(F)(F)F)c4)ccc3o2)cc1`: the inhibition in series [2] is 50.2%.

For `CCc1ccc(Nc2nc3cc(NC(=O)c4ccccc4)ccc3o2)cc1`, the viability at 48 h, 10 ug/ml in [1] came out at 65.6%. Moreover, in series [2], the inhibition was 93.1%.

For `CCc1ccc(Nc2nc3cc(NC(=O)c4ccc(CC)cc4)ccc3o2)cc1`, the inhibition in series [2] worked out at 63.3%.

With `CCc1ccc(Nc2nc3cc(NC(=O)c4ccc(OC)c(OC)c4)ccc3o2)cc1`, in [2], the inhibition was 26.2%.

Take `CCc1ccc(Nc2nc3cc(NC(=O)c4ccc(C(C)(C)C)cc4)ccc3o2)cc1`: the viability at 48 h, 10 ug/ml in [1] came out at 59.8%. The inhibition in series [2] turned out to be 86.5%.

Consider `CCc1ccc(Nc2nc3cc(NC(=O)c4cc(OC)c(OC)c(OC)c4)ccc3o2)cc1`, for which the viability at 48 h, 10 ug/ml in [1] worked out at 16.4%. Further, the inhibition in [2] came to 83.7%.

As for `CCc1ccc(Nc2nc3cc(N)ccc3o2)cc1`, the result with Th17, with TH2 cell [3], with TH2 cell [4], in the series on Th1 [5], with TH2 cell [6] and in the series on Th1 [7] was Active. Besides, the viability at 48 h, 10 ug/ml in series [1] is 70.8%. Moreover, the inhibition in series [2] is 97.5%.

Turning to `CCc1ccc(Nc2nc3cc(NC(=O)c4ccc(Cl)c(Cl)c4)ccc3o2)cc1`, in series [2], the inhibition stood at 69.3%.

With `CCc1ccc(Nc2nc3cc(NC(=O)c4cc([N+](=O)[O-])ccc4Cl)ccc3o2)cc1`, the inhibition in [2] came to 65.6%.

As for `CCc1ccc(Nc2nc3cc(NC(=O)c4ccc([N+](=O)[O-])cc4Cl)ccc3o2)cc1`, in series [2], the inhibition was 20%.

On to `CCc1ccc(Nc2nc3cc(NC(=O)c4ccc(Cl)cc4)ccc3o2)cc1`, for which the outcome with Th17, in the series on TH2 cell [3], in the series with TH2 cell [4] and in the series with TH2 cell [6] was inactive. The Activity result in series [8] and in [9] was “Toxic” each time. Moreover, the inhibition in series [2] is 12.1%.

Regarding `CCCCCCCc1ccc(C(=O)Nc2ccc3oc(Nc4ccc(CC)cc4)nc3c2)cc1`, the inhibition in series [2] was 57.2%.

For the compound `CCOc1ccccc1C(=O)Nc1ccc2oc(Nc3ccc(CC)cc3)nc2c1`, the inhibition in series [2] was determined as 58%.
